ChEMBL document CHEMBL1800034, “A synthetic 7,8-dihydroxyflavone derivative promotes neurogenesis and exhibits potent antidepressant effect” (J Med Chem, 2010)
Calls of active or inactive are those of the source. The calls are words filed in the database; no cut-off is given here.

Tests used:
Mus musculus [1] = assay: Toxicity in C57BL/6J mouse assessed as pathological changes in heart at 5 mg/kg, po for 3 weeks; assay type: organism-based; parameters: dose 5 mg/kg, route oral; conditions: in vivo, 504 h
Procedure, shortened: (§1)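 Mice were dosed orally at 5 mg/kg for 3 weeks, with saline-treated controls. Major organs were examined for pathological changes, and a complete blood count was done.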

[2] = molecular target: BDNF/NT-3 growth factors receptor (Rattus norvegicus) (UniProt Q63604); assay: Agonist activity at TrkB in E17 rat primary cortical neurons at 500 nM after 10 mins by immunoblotting; assay type: functional, cell-based; conditions: Cerebral cortex neuron
Procedure, shortened: (§2)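 Rat primary cortical neurons were exposed to 500 nM compound for various times between 5 and 180 min. Lysates were immunoblotted for TrkB, Akt and MAPK phosphorylation.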

Mus musculus [3] = assay: Agonist activity at TrkB in C57BL/6J mouse brain assessed as TrkB 706 phosphorylation at 1 mg/kg, po after 4 hrs by immunoblotting; assay type: functional, organism-based; parameters: dose 1 mg/kg
Procedure, shortened: (§3)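 C57BL/6J mice got a single oral dose of 1 mg/kg. Brains were collected at several time points, about 1 to 16 h after dosing. Lysates were immunoblotted for TrkB phosphorylation and for downstream Akt and MAPK phosphorylation.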

Mus musculus [4] = assay: Toxicity in C57BL/6J mouse assessed as pathological changes in spleen at 5 mg/kg, po for 3 weeks; assay type: organism-based; parameters: dose 5 mg/kg, route oral; conditions: in vivo, 504 h; procedure, shortened: as §1
Mus musculus [5] = assay: Agonist activity at TrkB in C57BL/6J mouse brain assessed as MAPK phosphorylation at 1 mg/kg, po after 1 to 16 hrs by immunoblotting; assay type: functional, organism-based; parameters: dose 1 mg/kg; procedure, shortened: as §3
[6] = Cytotoxicity at E17 rat primary cortical neurons assessed as cell death at 5 uM by LDH assay; assay type: cell-based; conditions: cerebral cortex neuron
[7] = molecular target: BDNF/NT-3 growth factors receptor (Rattus norvegicus) (UniProt Q63604); assay: Agonist activity at TrkB in E17 rat primary rat cortical neurons assessed as AKT phosphorylation at Ser 473 at 100 nM after 15 mins by titration assay; assay type: functional
Procedure, shortened: (§4)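 Primary cortical neurons were incubated with graded concentrations, starting at 10 nM, for 15 min. Phospho-Akt Ser473 was measured by sandwich ELISA on 20 µg of lysate. Data come from 2 replicated experiment sets, given as mean ± SEM. Comparisons used one-way ANOVA against control and Student's t-test between compounds.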

[8] = molecular target: BDNF/NT-3 growth factors receptor (Rattus norvegicus) (UniProt Q63604); assay: Agonist activity at TrkB in E17 rat primary rat cortical neurons assessed as AKT phosphorylation at Ser 473 after 15 mins by titration assay; assay type: functional; procedure, shortened: as §4
Mus musculus [9] = assay: Toxicity in C57BL/6J mouse assessed as pathological changes in testis at 5 mg/kg, po for 3 weeks; assay type: organism-based; parameters: dose 5 mg/kg, route oral; conditions: in vivo, 504 h; procedure, shortened: as §1
Mus musculus [10] = assay: Toxicity in C57BL/6J mouse assessed as pathological changes in lungs at 5 mg/kg, po for 3 weeks; assay type: organism-based; parameters: dose 5 mg/kg, route oral; conditions: in vivo, 504 h; procedure, shortened: as §1
HEK293 = assay: Cytotoxicity against human HEK293 cells assessed as inhibition of cell proliferation at up to 50 uM by MTT assay; assay type: cell-based
Mus musculus [11] = assay: Induction of neurogenesis in C57BL/6J mouse hippocampus dentate gyrus assessed as progenitor cell proliferation at 5 mg/kg, po administered for 21 days by DAPI and BrdU staining based fluorescence microscopy; assay type: functional, organism-based; parameters: dose 5 mg/kg
Procedure, shortened: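 Adult male C57BL/6J mice were gavaged at 5 mg/kg for 21 days and then given BrdU at 50 mg/kg i.p. Mice were perfused with 4% paraformaldehyde 2 h later. Paraffin sections had citrate antigen retrieval and 2 N HCl treatment, then were stained with anti-BrdU-FITC at 4 °C for 16 h and with DAPI. BrdU-positive cells in the dentate gyrus were counted by fluorescence microscopy.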

Mus musculus [12] = assay: Toxicity in C57BL/6J mouse assessed as pathological changes in liver at 5 mg/kg, po for 3 weeks; assay type: organism-based; parameters: dose 5 mg/kg, route oral; conditions: in vivo, 504 h; procedure, shortened: as §1
Mus musculus [13] = assay: Toxicity in C57BL/6J mouse assessed as pathological changes in kidney at 5 mg/kg, po for 3 weeks; assay type: organism-based; parameters: dose 5 mg/kg, route oral; conditions: in vivo, 504 h; procedure, shortened: as §1
[14] = molecular target: BDNF/NT-3 growth factors receptor (Rattus norvegicus) (UniProt Q63604); assay: Agonist activity at TrkB in E16 rat embryonic cortical neurons assessed as inhibition of glutamate-induced caspase 3 activation at 10 nM after 30 mins followed by 16 hrs of 50 uM glutamate-challenge by ELISA; assay type: functional
Procedure, shortened: (§5)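 Cortical neurons from E16 rat embryos were pretreated with the indicated compound concentrations for 30 min. They were then challenged with 50 µM glutamate for 16 h. Active caspase-3 in the lysates was measured by ELISA.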

Mus musculus [15] = assay: Agonist activity at TrkB in C57BL/6J mouse brain assessed as AKT phosphorylation at Ser473 at 1 mg/kg, po after 1 to 16 hrs by immunoblotting; assay type: functional, organism-based; parameters: dose 1 mg/kg; procedure, shortened: as §3
Mus musculus [16] = assay: Toxicity in C57BL/6J mouse assessed as affect on complete blood count analysis at 5 mg/kg, po for 3 weeks; assay type: organism-based; parameters: dose 5 mg/kg, route oral; conditions: in vivo, 504 h; procedure, shortened: as §1
[17] = molecular target: BDNF/NT-3 growth factors receptor (Rattus norvegicus) (UniProt Q63604); assay: Agonist activity at TrkB in E16 rat embryonic cortical neurons assessed as inhibition of glutamate-induced caspase 3 activation at 50 to 500 nM after 30 mins followed by 16 hrs of 50 uM glutamate-challenge by ELISA; assay type: functional; procedure, shortened: as §5
[18] = molecular target: BDNF/NT-3 growth factors receptor (Rattus norvegicus) (UniProt Q63604); assay: Agonist activity at TrkB in E17 rat primary cortical neurons at 500 nM after 30 to 180 mins by immunoblotting; assay type: functional, cell-based; conditions: Cerebral cortex neuron; procedure, shortened: as §2
Mus musculus [19] = assay: Antidepressant activity in C57BL/6J mouse assessed as decrease in immobility at 5 mg/kg, po administered for 21 days measured last 4 mins of total 6 mins observation time by forced swim test; assay type: functional, organism-based; parameters: dose 5 mg/kg
Procedure, shortened: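 Male C57BL/6J mice, 2–3 months old, were gavaged with saline or compound at 5 mg/kg for 21 days. Mice were acclimated to the test room for 2 days. There was no pre-swim. Each mouse swam for 6 min in a 16 cm cylinder of water 14 cm deep at 24 °C. Immobility was scored blind over the last 4 min; mean ± SEM, ANOVA.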

[20] = molecular target: BDNF/NT-3 growth factors receptor (Rattus norvegicus) (UniProt Q63604); assay: Agonist activity at TrkB in E17 rat primary cortical neurons at 500 nM after 5 mins by immunoblotting; assay type: functional, cell-based; conditions: Cerebral cortex neuron; procedure, shortened: as §2
Mus musculus [21] = assay: Agonist activity at TrkB in C57BL/6J mouse brain assessed as TrkB 706 phosphorylation at 1 mg/kg, po at 1 hr by immunoblotting; assay type: functional, organism-based; parameters: dose 1 mg/kg; procedure, shortened: as §3
[22] = molecular target: BDNF/NT-3 growth factors receptor (Rattus norvegicus) (UniProt Q63604); assay: Agonist activity at TrkB in E17 rat primary cortical neurons assessed as MAPK phosphorylation at 500 nM by ELISA; conditions: Cerebral cortex neuron
Mus musculus [23] = assay: Toxicity in C57BL/6J mouse assessed as pathological changes in brain cortex at 5 mg/kg, po for 3 weeks; assay type: organism-based; parameters: dose 5 mg/kg, route oral; conditions: in vivo, 504 h; procedure, shortened: as §1
Mus musculus [24] = assay: Agonist activity at TrkA in C57BL/6J mouse brain lysate assessed as TrkA phosphorylation at Y794 at 5 mg/kg, po administered for 21 days by immunoblotting; assay type: functional, organism-based; parameters: dose 5 mg/kg
Procedure, shortened: (§6)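 Adult male C57BL/6J mice, 8 per group, dosed orally by gavage once daily for 21 days; saline was the vehicle. Brain lysates were immunoblotted with anti-p-TrkA 794 and anti-p-TrkB 817.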

Mus musculus [25] = assay: Agonist activity at TrkB in C57BL/6J mouse brain lysate assessed as TrkB phosphorylation at Y817 at 5 mg/kg, po administered for 21 days by immunoblotting; assay type: functional, organism-based; parameters: dose 5 mg/kg; procedure, shortened: as §6
[26] = molecular target: BDNF/NT-3 growth factors receptor (Rattus norvegicus) (UniProt Q63604); assay: Agonist activity at TrkB in E17 rat primary rat cortical neurons assessed as AKT phosphorylation at Ser 473 at 500 nM after 15 mins by ELISA; assay type: functional
[27] = molecular target: BDNF/NT-3 growth factors receptor (Rattus norvegicus) (UniProt Q63604); assay: Agonist activity at TrkB in E17 rat primary rat cortical neurons assessed as AKT phosphorylation at Ser 473 at 10 nM after 15 mins by titration assay; assay type: functional; procedure, shortened: as §4

Sequence of BDNF/NT-3 growth factors receptor (Rattus norvegicus) (Q63604 whole entry): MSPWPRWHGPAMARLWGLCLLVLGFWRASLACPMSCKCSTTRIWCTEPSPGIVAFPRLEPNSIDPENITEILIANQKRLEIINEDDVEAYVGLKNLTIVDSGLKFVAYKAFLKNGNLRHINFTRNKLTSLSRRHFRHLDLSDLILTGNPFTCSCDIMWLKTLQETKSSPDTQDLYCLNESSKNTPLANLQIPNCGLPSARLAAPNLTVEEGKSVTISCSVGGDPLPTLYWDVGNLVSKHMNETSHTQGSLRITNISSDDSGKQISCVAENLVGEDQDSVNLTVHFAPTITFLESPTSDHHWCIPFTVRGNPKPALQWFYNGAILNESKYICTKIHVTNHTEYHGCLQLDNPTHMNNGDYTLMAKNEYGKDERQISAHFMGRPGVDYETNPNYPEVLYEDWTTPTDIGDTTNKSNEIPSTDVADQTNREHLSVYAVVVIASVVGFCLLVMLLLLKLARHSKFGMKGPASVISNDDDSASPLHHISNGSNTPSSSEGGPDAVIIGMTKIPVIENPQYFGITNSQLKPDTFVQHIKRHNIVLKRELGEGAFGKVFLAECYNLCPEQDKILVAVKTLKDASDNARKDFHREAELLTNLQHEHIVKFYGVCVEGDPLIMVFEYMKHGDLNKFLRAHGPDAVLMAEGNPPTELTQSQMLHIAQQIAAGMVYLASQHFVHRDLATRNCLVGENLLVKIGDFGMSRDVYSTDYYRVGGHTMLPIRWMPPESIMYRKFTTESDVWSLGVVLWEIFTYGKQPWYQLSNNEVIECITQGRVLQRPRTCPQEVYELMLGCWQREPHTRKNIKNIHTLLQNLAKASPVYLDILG

Activity [2]: Active
Activity [7]: Active
Activity [8]: Dose-dependent effect
inhibition [14]: Active
Activity [17]: Active
Activity [18]: inactive
Activity [20]: Active
Activity [22]: Active
Activity [26]: Active
Activity [27]: Active
Compound: CN(C)c1ccc(-c2cc(=O)c3ccc(O)c(O)c3o2)cc1
Activity (Mus musculus [1]): Non-toxic
Activity (Mus musculus [3]): Active
Activity (Mus musculus [4]): Non-toxic
Activity (Mus musculus [5]): Active
Activity [6]: Non-toxic
Activity (Mus musculus [9]): Non-toxic
Activity (Mus musculus [10]): Non-toxic
Activity (HEK293): Non-toxic
Activity (Mus musculus [11]): Active
Activity (Mus musculus [12]): Non-toxic
Activity (Mus musculus [13]): Non-toxic
Activity (Mus musculus [15]): Active
Activity (Mus musculus [16]): Non-toxic
Activity (Mus musculus [19]): Active
Activity (Mus musculus [21]): Active
Activity (Mus musculus [23]): Non-toxic
Activity (Mus musculus [24]): inactive
Activity (Mus musculus [25]): Active
